Test results taken from ChEMBL document CHEMBL4425129, “Exploring Basic Tail Modifications of Coumarin-Based Dual Acetylcholinesterase-Monoamine Oxidase B Inhibitors: Identification of Water-Soluble, Brain-Permeant Neuroprotective Multitarget Agents” (J Med Chem, 2016).
pIC50: −log10 of the molar value. Active and inactive are the calls of the source. The calls are words filed in the database; no cut-off is given here.

Legend:
[1] = Lipophilicity index, Log K of the compound at 1 mM by RP-HPLC method; type: physicochemical; details: 1000 µM
[2] = target: T1, Amine oxidase [flavin-containing] B (Homo sapiens, UniProt P27338); assay: Inhibition of human recombinant MAOB expressed in microsomes of baculovirus-infected insect cell using kynuramine as substrate preincubated for 20 mins followed by protein addition measured after 30 mins by fluorescence assay
T1 sequence (P27338 whole entry): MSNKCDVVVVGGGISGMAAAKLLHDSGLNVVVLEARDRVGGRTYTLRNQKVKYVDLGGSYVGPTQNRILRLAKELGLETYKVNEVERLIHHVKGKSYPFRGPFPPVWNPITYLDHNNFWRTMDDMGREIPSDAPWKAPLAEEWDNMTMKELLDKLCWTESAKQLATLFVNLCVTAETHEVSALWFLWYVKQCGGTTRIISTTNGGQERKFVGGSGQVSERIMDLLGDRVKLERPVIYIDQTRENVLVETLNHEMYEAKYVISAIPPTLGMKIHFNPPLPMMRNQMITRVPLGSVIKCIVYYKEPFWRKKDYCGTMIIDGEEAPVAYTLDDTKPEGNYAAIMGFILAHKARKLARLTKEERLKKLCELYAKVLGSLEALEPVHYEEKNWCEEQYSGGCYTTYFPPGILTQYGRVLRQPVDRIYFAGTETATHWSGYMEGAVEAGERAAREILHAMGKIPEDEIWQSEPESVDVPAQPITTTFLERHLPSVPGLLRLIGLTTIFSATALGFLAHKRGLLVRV

[3] = target: Cholinesterase (Equus caballus) (UniProt P81908); assay: Inhibition of equine serum BChE at 10 uM using butyrylthiocholine iodide as substrate preincubated for 20 mins followed by substrate addition measured for 5 mins by spectrophotometric Ellman's method relative to control
Cholinesterase (Equus caballus), sequence (P81908 whole entry): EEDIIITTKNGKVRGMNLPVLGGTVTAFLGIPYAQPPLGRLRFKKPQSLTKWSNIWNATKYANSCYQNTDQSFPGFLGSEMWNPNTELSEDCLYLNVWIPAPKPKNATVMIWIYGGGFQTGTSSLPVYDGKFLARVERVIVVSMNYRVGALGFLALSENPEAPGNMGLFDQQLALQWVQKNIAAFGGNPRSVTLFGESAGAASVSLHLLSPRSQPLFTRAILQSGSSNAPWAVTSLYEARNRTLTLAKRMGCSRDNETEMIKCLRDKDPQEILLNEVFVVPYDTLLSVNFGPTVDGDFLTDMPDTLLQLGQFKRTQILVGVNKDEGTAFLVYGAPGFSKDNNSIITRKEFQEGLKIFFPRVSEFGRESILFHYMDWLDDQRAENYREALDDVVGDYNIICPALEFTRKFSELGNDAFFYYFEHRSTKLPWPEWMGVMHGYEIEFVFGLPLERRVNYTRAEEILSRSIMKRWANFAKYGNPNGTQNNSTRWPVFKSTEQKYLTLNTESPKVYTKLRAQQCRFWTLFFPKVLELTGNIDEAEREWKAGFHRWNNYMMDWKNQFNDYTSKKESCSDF
Method in brief: (§1)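 BChE from equine serum (13 U/mg), Ellman spectrophotometric method run in 96-well format. Seven inhibitor concentrations, 10^-4 to 10^-10 M, each in triplicate. IC50 from non-linear regression of response against log(concentration). […] Mean of three independent experiments.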

[4] = target: T2, Amine oxidase [flavin-containing] A (Homo sapiens, UniProt P21397); assay: Inhibition of human recombinant MAOA expressed in microsomes of baculovirus-infected insect cell using kynuramine as substrate preincubated for 20 mins followed by protein addition measured after 30 mins by fluorescence assay
T2 sequence (P21397 whole entry): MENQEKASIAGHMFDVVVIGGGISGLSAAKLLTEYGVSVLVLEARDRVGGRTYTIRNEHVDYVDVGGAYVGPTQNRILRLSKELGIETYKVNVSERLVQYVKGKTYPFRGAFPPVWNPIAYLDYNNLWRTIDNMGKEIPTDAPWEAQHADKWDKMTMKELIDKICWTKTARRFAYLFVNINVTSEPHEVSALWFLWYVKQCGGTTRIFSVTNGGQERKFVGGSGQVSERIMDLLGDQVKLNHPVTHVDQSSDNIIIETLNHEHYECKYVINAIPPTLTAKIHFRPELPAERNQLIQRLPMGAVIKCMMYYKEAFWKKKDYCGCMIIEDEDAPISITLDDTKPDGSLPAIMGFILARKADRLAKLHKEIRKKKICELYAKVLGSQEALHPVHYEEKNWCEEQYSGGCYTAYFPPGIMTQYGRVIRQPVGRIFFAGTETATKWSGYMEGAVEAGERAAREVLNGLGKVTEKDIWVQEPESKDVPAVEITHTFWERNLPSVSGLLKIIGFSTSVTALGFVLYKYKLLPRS
Method in brief: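 Recombinant human MAO A (baculovirus-infected insect cell microsomes) with kynuramine substrate; inhibitor preincubated 20 min at 37 °C, enzyme then added and incubated 30 min more. Fluorescence at ex/em 320/400 nm. Triplicates, three independent experiments.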

[5] = target: Acetylcholinesterase (Electrophorus electricus, UniProt O42275); assay: Inhibition of electric eel AChE using acetylthiocholine iodide as substrate preincubated for 20 mins followed by substrate addition measured for 5 mins by spectrophotometric Ellman's method
Acetylcholinesterase, sequence (O42275 whole entry): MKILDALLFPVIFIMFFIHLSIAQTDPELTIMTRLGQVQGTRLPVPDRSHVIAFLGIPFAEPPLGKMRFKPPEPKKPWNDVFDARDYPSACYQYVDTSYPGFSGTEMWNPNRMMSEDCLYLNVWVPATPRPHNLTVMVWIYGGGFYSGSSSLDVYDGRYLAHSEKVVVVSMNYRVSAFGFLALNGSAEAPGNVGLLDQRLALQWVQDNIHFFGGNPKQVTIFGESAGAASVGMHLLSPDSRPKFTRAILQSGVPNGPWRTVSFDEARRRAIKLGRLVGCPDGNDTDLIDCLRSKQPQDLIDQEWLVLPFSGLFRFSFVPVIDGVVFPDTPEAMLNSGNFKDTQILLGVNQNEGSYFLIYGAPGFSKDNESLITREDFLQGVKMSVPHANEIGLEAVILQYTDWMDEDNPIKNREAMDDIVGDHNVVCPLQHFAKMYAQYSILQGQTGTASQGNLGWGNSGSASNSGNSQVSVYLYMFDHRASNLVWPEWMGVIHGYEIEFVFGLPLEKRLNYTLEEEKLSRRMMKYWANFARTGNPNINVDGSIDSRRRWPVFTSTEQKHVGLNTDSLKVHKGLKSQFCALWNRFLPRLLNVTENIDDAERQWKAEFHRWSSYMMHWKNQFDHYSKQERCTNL

[6] = organism: Homo sapiens; assay: Selectivity index, ratio of IC50 for human recombinant MAOA to IC50 for human recombinant MAOB
[7] = target: Cholinesterase (Equus caballus, UniProt P81908); assay: Inhibition of equine serum BChE using butyrylthiocholine iodide as substrate preincubated for 20 mins followed by substrate addition measured for 5 mins by spectrophotometric Ellman's method; method in brief: as §1
Cholinesterase, sequence (P81908 whole entry): as the sequence (P81908 whole entry) above

[8] = Kinetic aqueous solubility of the compound in Tris-HCl buffer at pH 7.4 by turbidimetric method; type: physicochemical; details: buffer
Method in brief: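 DMSO stocks added in portions to 50 mM Tris-HCl pH 7.4 at room temperature. Light scattering read as UV absorbance increase at 580–780 nm; solubility from a bilinear fit of absorbance versus µL DMSO. Reported as logS (mol/L), mean ± SEM of three independent assays.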

[9] = tested on: SH-SY5Y; assay: Neuroprotective activity against oligomycin-A-induced oxidative injury in human SH-SY5Y cells assessed as increase in cell viability at 10 uM after 24 hrs by MTT assay; type: functional, cell-based
Method in brief: (§2)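 SH-SY5Y cells incubated 24 h with compound at 1 or 10 µM together with H2O2 300 µM, oligomycin-A 10 µM or rotenone 20 µM. Viability by MTT, as % of cells given neither insult nor compound. Triplicates, three repeats; mean ± SD; two-way ANOVA with Bonferroni post hoc test.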

[10] = tested on: SH-SY5Y; assay: Neuroprotective activity against oligomycin-A-induced oxidative injury in human SH-SY5Y cells assessed as increase in cell viability at 1 uM after 24 hrs by MTT assay; type: functional, cell-based; method in brief: as §2

| SMILES | log K [1] | pIC50 [2] | inhibition [3] [%] | pIC50 [4] | pIC50 [5] | Ratio IC50 [6] | pIC50 [7] | log(Kinetic_solubility) [8] | Activity [9] | Activity [10] |
| --- | --- | --- | --- | --- | --- | --- | --- | --- | --- | --- |
| CN(Cc1ccccc1)Cc1ccc(COc2ccc3c(CO)cc(=O)oc3c2)cc1 | 1.87 | – | – | – | – | – | – | – | – | – |
| Cc1c(C)c2ccc(OC3CCN(C)CC3)cc2oc1=O | – | 6.56 | 11 | 4.93 | 5.89 | – | – | – | – | – |
| Cc1c(C)c2ccc(OCC3CCN(C)CC3)cc2oc1=O | – | 6.53 | 14 | 4.78 | 6.17 | – | – | – | – | – |
| Cc1c(C)c2ccc(OC3CCN(Cc4ccc(Cl)cc4)CC3)cc2oc1=O | – | 6.06 | 29 | 5.80 | 5.81 | 2 | – | – | – | – |
| CCCCN1CCC(Oc2ccc3c(C)c(C)c(=O)oc3c2)CC1 | – | 5.85 | 35 | 4.62 | 6.00 | – | – | – | – | – |
| Cc1c(C)c2ccc(OC3CCN(Cc4cccc(Cl)c4)CC3)cc2oc1=O | – | 6.55 | 28 | 6.06 | 5.97 | – | – | – | – | – |
| Cc1c(C)c2ccc(OCC3CCN(Cc4ccccc4)CC3)cc2oc1=O.Cl | 1.98 | 6.98 | – | 5.62 | 5.78 | – | 5.33 | -4.25 | inactive | inactive |
| Cc1c(C)c2ccc(OC3CCN(CCc4ccccc4)CC3)cc2oc1=O | – | 5.60 | – | 4.91 | 5.78 | – | 5.75 | – | – | – |
| Cc1c(C)c2ccc(OC3CCN(Cc4ccc(C#N)cc4)CC3)cc2oc1=O | – | 6.18 | 48 | 5.89 | 6.01 | 2 | – | – | – | – |
| Cc1c(C)c2ccc(OCCCN3CCc4ccccc4C3)cc2oc1=O | – | 6.53 | – | 5.57 | 5.91 | – | 6.02 | – | – | – |
| Cc1c(C)c2ccc(OCC3CCN(Cc4cccc(Cl)c4)CC3)cc2oc1=O | – | 7.05 | – | 6.15 | 5.99 | – | 5.22 | – | – | inactive |
| Cc1c(C)c2ccc(OCCCCN3CCc4ccccc4C3)cc2oc1=O | – | 6.21 | – | 5.65 | 5.94 | – | 5.58 | – | – | – |
| Cc1c(C)c2ccc(OC3CCN(CC(=O)c4ccccc4)CC3)cc2oc1=O | – | 6.94 | 45 | 5.71 | 5.42 | – | – | – | – | – |
| Cc1c(C)c2ccc(OC3CCN(Cc4ccccc4)CC3)cc2oc1=O | – | 6.35 | – | 5.44 | 6.11 | – | 5.02 | – | – | – |
